{"source": "ChEMBL document CHEMBL3758086", "about": "“Inhibitory effect of phenothiazine- and phenoxazine-derived chloroacetamides on Leishmania major growth and Trypanosoma brucei trypanothione reductase” (Eur J Med Chem, 2016)", "key": {"[1]": {"target": "Trypanothione reductase (Trypanosoma brucei brucei) (UniProt P39051)", "sequence (P39051 whole entry, looked up)": "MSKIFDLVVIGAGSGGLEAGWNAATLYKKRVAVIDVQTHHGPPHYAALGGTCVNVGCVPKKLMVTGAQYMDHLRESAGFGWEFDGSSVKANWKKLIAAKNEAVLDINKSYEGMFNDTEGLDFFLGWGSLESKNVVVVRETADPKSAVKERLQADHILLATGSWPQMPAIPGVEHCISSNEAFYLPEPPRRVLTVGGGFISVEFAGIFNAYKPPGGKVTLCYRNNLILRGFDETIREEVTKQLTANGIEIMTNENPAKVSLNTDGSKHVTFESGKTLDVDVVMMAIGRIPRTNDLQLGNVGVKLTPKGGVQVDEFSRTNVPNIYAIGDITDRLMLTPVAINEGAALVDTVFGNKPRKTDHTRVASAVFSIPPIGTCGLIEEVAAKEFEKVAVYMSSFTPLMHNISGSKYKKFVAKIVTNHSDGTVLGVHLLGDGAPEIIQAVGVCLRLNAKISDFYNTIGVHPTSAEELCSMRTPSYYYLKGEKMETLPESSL", "experiment": "Reversible inhibition of recombinant Trypanosoma brucei trypanothione reductase"}, "[2]": {"system": "Leishmania major", "experiment": "Antileishmanial activity against promastigote stage of Leishmania major assessed as inhibition of parasite proliferation after 48 hrs by Alamar Blue assay", "type": "functional, organism-based"}, "[3]": {"system": "K562", "experiment": "Cytotoxicity against human K562 cells assessed as cell growth inhibition after 48 hrs by Neubauer counting chamber analysis", "type": "cell-based", "conditions": "K562, 48 h"}, "[4]": {"target": "T1, Tryparedoxin peroxidase (Trypanosoma brucei) (UniProt Q9GU47)", "T1 sequence (whole entry)": "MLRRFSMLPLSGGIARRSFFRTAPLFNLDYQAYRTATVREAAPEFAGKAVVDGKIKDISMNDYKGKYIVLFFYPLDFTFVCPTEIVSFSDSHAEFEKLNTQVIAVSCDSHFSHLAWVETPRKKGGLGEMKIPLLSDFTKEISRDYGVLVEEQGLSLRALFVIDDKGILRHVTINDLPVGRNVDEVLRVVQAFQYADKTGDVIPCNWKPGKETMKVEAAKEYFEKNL", "experiment": "Time dependent inhibition of Trypanosoma brucei tryparedoxin peroxidase preincubated for 10 mins in presence of NADPH, tryparedoxin, T(SH)2 followed by addition of hydrogen peroxide", "in_short": "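Peroxidase cascade mixture of NADPH, T. brucei TR, tryparedoxin, peroxidase, T(SH)2 and inhibitor incubated 10 min, then reaction started with H2O2.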"}, "[5]": {"target": "Trypanothione reductase (Trypanosoma brucei brucei) (UniProt P39051)", "experiment": "Inhibition of recombinant Trypanosoma brucei trypanothione reductase at 25 uM in presence of NADPH, trypanothione disulphide", "in_short": "(§1)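 T. brucei TR (1 µM) preincubated at 25 °C in 200 µL TR assay buffer with 400 µM NADPH and compound (25, 50 or 100 µM) or DMSO (5%). At 10, 30, 60, 120 and 180 min, a 5 µL aliquot went into a 1 mL standard assay with 100 µM NADPH, started with 100 µM trypanothione disulfide. Absorbance decrease at 340 nm followed at 25 °C.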"}, "[6]": {"target": "Trypanothione reductase (Trypanosoma brucei brucei) (UniProt P39051)", "conditions": "50 uM"}, "[7]": {"target": "Trypanothione reductase (Trypanosoma brucei brucei) (UniProt P39051)", "experiment": "Inhibition of recombinant Trypanosoma brucei trypanothione reductase at 100 uM in presence of NADPH, trypanothione disulphide", "in_short": "as §1"}}, "note": "The source made the active and inactive calls. The calls are words filed in the database; no cut-off is given here.", "data": [{"smiles": "O=C(CCl)N1c2ccccc2Sc2ccccc21", "values": [{"measurement": "inhibition", "setting": "[1]", "value": "inactive"}, {"measurement": "IC50", "setting": "[2]", "value": 9.3, "unit": "µM"}, {"measurement": "IC50", "setting": "[3]", "value": 5, "unit": "µM"}, {"measurement": "TDI", "setting": "[4]", "value": "inactive"}]}, {"smiles": "O=C(CCCl)N1c2ccccc2Oc2ccc(Cl)cc21", "values": [{"measurement": "inhibition", "setting": "[1]", "value": "inactive"}, {"measurement": "IC50", "setting": "[2]", "value": 15.7, "unit": "µM"}, {"measurement": "IC50", "setting": "[3]", "value": 10.2, "unit": "µM"}]}, {"smiles": "Clc1ccc2c(c1)Nc1ccccc1O2", "values": [{"measurement": "inhibition", "setting": "[1]", "value": "inactive"}, {"measurement": "IC50", "setting": "[2]", "value": 69.2, "unit": "µM"}, {"measurement": "inhibition", "setting": "[5]", "value": "inactive"}]}, {"smiles": "O=C(CCl)N1c2ccccc2Oc2ccc(C(F)(F)F)cc21", "values": [{"measurement": "inhibition", "setting": "[1]", "value": "inactive"}, {"measurement": "IC50", "setting": "[2]", "value": 9.6, "unit": "µM"}]}, {"smiles": "NC[C@@H]1O[C@H](O[C@H]2[C@@H](O)[C@H](O[C@@H]3[C@@H](O)[C@H](N)C[C@H](N)[C@H]3O[C@H]3O[C@H](CO)[C@@H](O)[C@H](O)[C@H]3N)O[C@@H]2CO)[C@H](N)[C@@H](O)[C@@H]1O", "note": "[PAROMOMYCIN]", "values": [{"measurement": "IC50", "setting": "[2]", "value": "> 100", "unit": "µM"}]}, {"smiles": "N#CCC(=O)N1c2ccccc2Oc2ccccc21", "values": [{"measurement": "inhibition", "setting": "[1]", "value": "inactive"}, {"measurement": "IC50", "setting": "[2]", "value": "> 100", "unit": "µM"}, {"measurement": "IC50", "setting": "[3]", "value": 23, "unit": "µM"}]}, {"smiles": "O=C(CCl)N1c2ccccc2COc2ccc(Cl)cc21", "values": [{"measurement": "inhibition", "setting": "[1]", "value": "inactive"}, {"measurement": "IC50", "setting": "[2]", "value": 7.2, "unit": "µM"}, {"measurement": "IC50", "setting": "[3]", "value": 3.3, "unit": "µM"}, {"measurement": "TDI", "setting": "[4]", "value": "inactive"}]}, {"smiles": "ClCCN1c2ccccc2Oc2ccc(Cl)cc21", "values": [{"measurement": "inhibition", "setting": "[1]", "value": "inactive"}, {"measurement": "IC50", "setting": "[2]", "value": "> 100", "unit": "µM"}]}, {"smiles": "O=C(CCl)N1c2ccccc2Sc2ccc(Cl)cc21", "values": [{"measurement": "inhibition", "setting": "[1]", "value": "inactive"}, {"measurement": "IC50", "setting": "[2]", "value": 10.4, "unit": "µM"}, {"measurement": "IC50", "setting": "[3]", "value": 3.2, "unit": "µM"}]}, {"smiles": "O=C(CCl)N1c2ccccc2Oc2ccc(Cl)cc21", "values": [{"measurement": "inhibition", "setting": "[1]", "value": "inactive"}, {"measurement": "IC50", "setting": "[2]", "value": 7.6, "unit": "µM"}, {"measurement": "IC50", "setting": "[3]", "value": 3, "unit": "µM"}, {"measurement": "inhibition", "setting": "[6]", "value": "inactive"}]}, {"smiles": "O=C(C(Cl)Cl)N1c2ccccc2Oc2ccccc21", "values": [{"measurement": "inhibition", "setting": "[1]", "value": "inactive"}, {"measurement": "IC50", "setting": "[2]", "value": 82, "unit": "µM"}, {"measurement": "IC50", "setting": "[3]", "value": "> 30", "unit": "µM"}]}, {"smiles": "C[C@@H]1[C@H](O)[C@@H](C)/C=C/C=C/C=C/C=C/C=C/C=C/C=C/[C@H](O[C@@H]2O[C@H](C)[C@@H](O)[C@H](N)[C@@H]2O)C[C@@H]2O[C@](O)(C[C@@H](O)C[C@@H](O)[C@H](O)CC[C@@H](O)C[C@@H](O)CC(=O)O[C@H]1C)C[C@H](O)[C@H]2C(=O)O", "note": "[AMPHOTERICIN B]", "values": [{"measurement": "IC50", "setting": "[2]", "value": 0.33, "unit": "µM"}]}, {"smiles": "O=C(CCl)N1c2ccccc2CCc2ccccc21", "values": [{"measurement": "inhibition", "setting": "[1]", "value": "inactive"}, {"measurement": "IC50", "setting": "[2]", "value": 43.3, "unit": "µM"}, {"measurement": "IC50", "setting": "[3]", "value": 4.8, "unit": "µM"}]}, {"smiles": "O=C(CCl)N1c2cc(Cl)ccc2Oc2ccc(Cl)cc21", "values": [{"measurement": "inhibition", "setting": "[1]", "value": "inactive"}, {"measurement": "IC50", "setting": "[2]", "value": 9.5, "unit": "µM"}, {"measurement": "IC50", "setting": "[3]", "value": 2.03, "unit": "µM"}]}, {"smiles": "O=C(CCl)n1c2ccccc2c2ccccc21", "values": [{"measurement": "inhibition", "setting": "[1]", "value": "inactive"}, {"measurement": "IC50", "setting": "[2]", "value": "> 100", "unit": "µM"}, {"measurement": "IC50", "setting": "[3]", "value": 6.44, "unit": "µM"}]}, {"smiles": "O=C(CCCl)N1c2ccccc2Oc2ccccc21", "values": [{"measurement": "inhibition", "setting": "[1]", "value": "inactive"}, {"measurement": "IC50", "setting": "[2]", "value": 39.1, "unit": "µM"}, {"measurement": "IC50", "setting": "[3]", "value": 15.2, "unit": "µM"}]}, {"smiles": "N=C(N)c1ccc(OCCCCCOc2ccc(C(=N)N)cc2)cc1", "values": [{"measurement": "IC50", "setting": "[2]", "value": 84, "unit": "µM"}]}, {"smiles": "CC(Cl)C(=O)N1c2ccccc2Oc2ccccc21", "note": "(centres undefined)", "values": [{"measurement": "inhibition", "setting": "[1]", "value": "inactive"}, {"measurement": "IC50", "setting": "[2]", "value": "> 100", "unit": "µM"}, {"measurement": "IC50", "setting": "[3]", "value": "> 30", "unit": "µM"}]}, {"smiles": "CCCCCCCCCCCCCCCCOP(=O)([O-])OCC[N+](C)(C)C", "note": "[MILTEFOSINE]", "values": [{"measurement": "IC50", "setting": "[2]", "value": 36, "unit": "µM"}]}, {"smiles": "O=C(C(Cl)CCl)N1c2ccccc2Oc2ccccc21", "note": "(centres undefined)", "values": [{"measurement": "inhibition", "setting": "[1]", "value": "inactive"}, {"measurement": "IC50", "setting": "[2]", "value": 9.6, "unit": "µM"}]}, {"smiles": "O=C(CCCCl)N1c2ccccc2Oc2ccc(Cl)cc21", "values": [{"measurement": "inhibition", "setting": "[1]", "value": "inactive"}, {"measurement": "IC50", "setting": "[2]", "value": "> 100", "unit": "µM"}, {"measurement": "IC50", "setting": "[3]", "value": "> 90", "unit": "µM"}]}, {"smiles": "O=C(CCl)Nc1cc(Cl)ccc1Oc1ccccc1", "values": [{"measurement": "inhibition", "setting": "[1]", "value": "inactive"}, {"measurement": "IC50", "setting": "[2]", "value": 42.6, "unit": "µM"}]}, {"smiles": "O=C(CCl)N1c2ccccc2C=Cc2ccccc21", "values": [{"measurement": "inhibition", "setting": "[1]", "value": "inactive"}, {"measurement": "IC50", "setting": "[2]", "value": 48.1, "unit": "µM"}, {"measurement": "IC50", "setting": "[3]", "value": 6.2, "unit": "µM"}]}, {"smiles": "CC(=O)N1c2ccccc2Oc2ccc(Cl)cc21", "values": [{"measurement": "inhibition", "setting": "[1]", "value": "inactive"}, {"measurement": "IC50", "setting": "[2]", "value": "> 100", "unit": "µM"}, {"measurement": "IC50", "setting": "[3]", "value": "> 30", "unit": "µM"}, {"measurement": "inhibition", "setting": "[7]", "value": "inactive"}]}, {"smiles": "O=C(CCl)N(c1ccccc1)c1cccc(Cl)c1", "values": [{"measurement": "inhibition", "setting": "[1]", "value": "inactive"}, {"measurement": "IC50", "setting": "[2]", "value": 40.3, "unit": "µM"}]}, {"smiles": "O=C(CBr)N1c2ccccc2Oc2ccc(Cl)cc21", "values": [{"measurement": "inhibition", "setting": "[1]", "value": "inactive"}, {"measurement": "IC50", "setting": "[2]", "value": "> 100", "unit": "µM"}, {"measurement": "IC50", "setting": "[3]", "value": 6.15, "unit": "µM"}]}]}
